Test results from ChEMBL document CHEMBL1255240, “The mitochondrion is a site of trypanocidal action of the aromatic diamidine DB75 in bloodstream forms of Trypanosoma brucei” (Antimicrob Agents Chemother, 2008).
Activity calls are given as the source filed them. The calls are words filed in the database; no cut-off is given here.

Legend:
[1] = tested on: Trypanosoma brucei brucei; test: Antimicrobial activity against Trypanosoma brucei brucei 427 bloodstream form assessed as inhibition of glucose-dependent cellular respiration; type: functional, organism-based
Method in brief: (§1)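 Bloodstream trypanosomes from infected rat blood, DE52-purified, washed once in mannitol-based buffer pH 7.4 (220 mM mannitol, 25 mM HEPES, 2 mM EGTA, 5 mM MgSO4) with 20 mM glucose. O2 uptake of 2.0 × 10^6 cells/ml recorded with an oxygen electrode at 37°C. % inhibition from the rates just before vs after compound addition. Two independent experiments.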

[2] = tested on: Trypanosoma brucei brucei; test: Antimicrobial activity against Trypanosoma brucei brucei 427 bloodstream form assessed as inhibition of mitochondrial ATPase activity at 100 uM after 10 mins; type: functional; parameters: scale not given: the % may be the effect or the level left
Method in brief: (§2)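 Bloodstream-form mitochondrial fraction, 100 μg protein, in 20 mM Tris-HCl pH 7.4 with 15 mM KH2PO4, 0.6 M sorbitol, 10 mM MgSO4 and 2.5 mg/ml fatty acid-free BSA. Pre-incubated 10 min on ice with compound (final 10, 50 or 100 μM; oligomycin 50 μM pretreatment where combined), then 0.20 mM ATP for 30 min at 30°C. Perchloric acid quench; remaining ATP by luciferase against a standard curve, blank subtracted. Activity relative to untreated control (100%). Duplicates; three independent experiments.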

[3] = tested on: Trypanosoma brucei brucei; test: Inhibition of respiration in Trypanosoma brucei brucei 427 bloodstream form mitochondria using glycerol-3-phosphate as substrate at 600 uM; type: functional
Method in brief: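 Mitochondrial fraction from rat-derived bloodstream cells, prepared by glass-bead lysis and differential centrifugation (12,000 × g pellet) at 0–4°C. Suspended to 0.8 mg/ml in glucose-free mannitol buffer pH 7.4 with 20 mM L-α-glycerol phosphate as substrate. O2 uptake by oxygen electrode at 37°C; compound added after a stable reading (about 2 min) and recording continued several minutes.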

[4] = tested on: Trypanosoma brucei brucei; test: Antimicrobial activity against Trypanosoma brucei brucei 427 bloodstream form assessed as inhibition of glucose-dependent cellular respiration at 300 uM; type: functional, organism-based; method in brief: as §1
[5] = tested on: Trypanosoma brucei brucei; test: Antimicrobial activity against Trypanosoma brucei brucei 427 bloodstream form assessed as inhibition of mitochondrial ATPase activity pretreated with oligomycin for 10 mins; type: functional; method in brief: as §2
[6] = tested on: Trypanosoma brucei brucei; test: Antimicrobial activity against Trypanosoma brucei brucei 427 bloodstream form assessed as reduction in mitochondrial membrane potential at 1 uM after 1 min using rhodamine 123 exclusion test; type: functional, organism-based
Method in brief: (§3)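 Rat-derived bloodstream cells washed in Tes buffer pH 7.5 (10 mM glucose, 1.0% fatty acid-free BSA) at room temperature. Cells at 10^7/ml pretreated with compound for the stated time, then 250 nM Rh123 for 2 min. Diluted 1:10 and flow cytometry (excitation 507, emission 529 nm) on 20,000 cells. % decrease in mean fluorescence versus untreated cells; at least three independent experiments.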

[7] = tested on: Trypanosoma brucei brucei; test: Antimicrobial activity against Trypanosoma brucei brucei 427 bloodstream form assessed as reduction in mitochondrial membrane potential at 10 uM after 1 min using rhodamine 123 exclusion test; type: functional; parameters: scale not given: the % may be the effect or the level left; method in brief: as §3
[8] = tested on: Trypanosoma brucei brucei; test: Antimicrobial activity against Trypanosoma brucei brucei 427 bloodstream form assessed as inhibition of mitochondrial ATPase activity at 50 uM after 10 mins; type: functional; parameters: scale not given: the % may be the effect or the level left; method in brief: as §2
[9] = tested on: Trypanosoma brucei brucei; test: Antimicrobial activity against Trypanosoma brucei brucei 427 bloodstream form assessed as inhibition of mitochondrial ATPase activity 10 uM after 10 mins; type: functional; parameters: scale not given: the % may be the effect or the level left; method in brief: as §2
[10] = Drug uptake in Trypanosoma brucei brucei 427 bloodstream form mitochondria at 100 uM after 5 mins by fluorescence microscopy; type: ADME
Method in brief: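 Living cells (10^6/ml) loaded with 25 nM MitoTracker Red CMXRos for 30 min at 37°C, washed, then given 100 μM compound for 5 min. Immobilised in 1.5% agarose (3.0% mixed 1:1) on a cold slide. Viewed with a DAPI-FITC-Texas Red triple filter; pink overlap taken as mitochondrial colocalisation.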

[11] = Drug uptake in Trypanosoma brucei brucei 427 bloodstream form kinetoplast at 1 uM after 5 mins by fluorescence microscopy; type: ADME
Method in brief: (§4)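 Cells (about 10^6) incubated with 1.0 μM compound in cBMEM (MEM-based, 10% heat-inactivated FBS) at 37°C, 5% CO2. Aliquots taken at set times, pelleted, and dried films examined by UV fluorescence microscopy. Intrinsic blue fluorescence (excitation 365, emission 465 nm) scored in nucleus and kinetoplast.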

[12] = Drug uptake in Trypanosoma brucei brucei 427 bloodstream form nucleus at 1 uM after 5 mins by fluorescence microscopy; type: ADME; method in brief: as §4
[13] = tested on: Trypanosoma brucei brucei; test: Antimicrobial activity against Trypanosoma brucei brucei 427 bloodstream form assessed as reduction in mitochondrial membrane potential at 4 uM after 1 min using rhodamine 123 exclusion test; type: functional; parameters: scale not given: the % may be the effect or the level left; method in brief: as §3
[14] = tested on: Trypanosoma brucei brucei; test: Antimicrobial activity against Trypanosoma brucei brucei 427 bloodstream form assessed as reduction in mitochondrial membrane potential at 4 uM after 10 mins using rhodamine 123 exclusion test relative to control; type: functional; parameters: scale not given: the % may be the effect or the level left; method in brief: as §3
[15] = tested on: Trypanosoma brucei brucei; test: Antimicrobial activity against Trypanosoma brucei brucei 427 bloodstream form assessed as reduction in mitochondrial membrane potential at 10 uM after 5 mins using rhodamine 123 exclusion test relative to control; type: functional; parameters: scale not given: the % may be the effect or the level left; method in brief: as §3
[16] = tested on: Trypanosoma brucei brucei; test: Antimicrobial activity against Trypanosoma brucei brucei 427 bloodstream form assessed as reduction in mitochondrial membrane potential at 10 uM using rhodamine 123 exclusion test; type: functional, organism-based; method in brief: as §3
[17] = tested on: Trypanosoma brucei brucei; test: Inhibition of respiration in Trypanosoma brucei brucei 427 bloodstream form mitochondria using glycerol-3-phosphate as substrate at 2 mM; type: functional
Method in brief: (§5)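 Bloodstream trypanosomes were taken from infected rat blood and purified on DE52. They were lysed with glass beads, and a mitochondrial fraction was isolated by differential centrifugation at 0–4°C. Mitochondria at 0.8 mg/ml were held in mannitol/HEPES/EGTA/MgSO4 buffer, pH 7.4, without glucose, with 20 mM L-α-glycerol phosphate as substrate. Compound was added after a stable reading (about 2 min), and O2 consumption was recorded by oxygen electrode at 37°C.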

[18] = tested on: Trypanosoma brucei brucei; test: Inhibition of respiration in Trypanosoma brucei brucei 427 bloodstream form mitochondria using glycerol-3-phosphate as substrate at 10 uM; type: functional; method in brief: as §5
[19] = tested on: Trypanosoma brucei brucei; test: Antimicrobial activity against Trypanosoma brucei brucei 427 bloodstream form assessed as reduction in mitochondrial membrane potential at 10 uM after 10 mins using rhodamine 123 exclusion test relative to control; type: functional; parameters: scale not given: the % may be the effect or the level left; method in brief: as §3

N=C(N)c1ccc(-c2ccc(-c3ccc(C(=N)N)cc3)o2)cc1 [FURAMIDINE]
IC50 [1]: 20 µM
Activity [2]: 47%
inhibition [3]: inactive
Activity [4]: Active
Activity [5]: Active
Activity [6]: Active
Activity [7]: 57%
Activity [8]: 47%
Activity [9]: 20%
Drug uptake [10]: Active
Drug uptake [11]: Active
Drug uptake [12]: Active

CC[C@H]1/C=C/C=C/C[C@@H](C)[C@H](O)[C@@](C)(O)C(=O)[C@@H](C)[C@H](O)[C@@H](C)C(=O)[C@@H](C)[C@H](O)[C@@H](C)/C=C/C(=O)O[C@@H]2[C@H](C)[C@H](CC1)O[C@]1(CC[C@H](C)[C@H](C[C@@H](C)O)O1)[C@H]2C [OLIGOMYCIN]
Activity [8]: 30%
Activity [13]: 23%
Activity [14]: 50%

N#CC(C#N)=NNc1cccc(Cl)c1 [CARBONYL CYANIDE M-CHLOROPHENYLHYDRAZONE]
Activity [15]: 51%
Activity [7]: 36%
Activity [8]: inactive

CCCCCC[C@H]1C(=O)O[C@H](C)[C@H](NC(=O)c2cccc(NC=O)c2O)C(=O)O[C@@H](C)[C@@H]1OC(=O)CC(C)C
Activity [16]: inactive

O=C(NO)c1ccccc1O
inhibition [17]: Active
inhibition [18]: Active

CC(C)[C@@H]1NC(=O)[C@H](C)OC(=O)[C@@H](C(C)C)NC(=O)[C@@H](C(C)C)OC(=O)[C@H](C(C)C)NC(=O)[C@H](C)OC(=O)[C@@H](C(C)C)NC(=O)[C@@H](C(C)C)OC(=O)[C@H](C(C)C)NC(=O)[C@H](C)OC(=O)[C@@H](C(C)C)NC(=O)[C@@H](C(C)C)OC1=O [VALINOMYCIN]
Activity [19]: 70%
